Results from ChEMBL document CHEMBL1955742, “Synthesis and SAR studies of phenanthroindolizidine and phenanthroquinolizidine alkaloids as potent anti-tumor agents” (2012).

How the values were obtained:
Assay type in all cases: functional
[1] = system: A549; assay: Antiproliferative activity against human A549 cells at 10^-6 mol/L after 72 hrs by MTT assay; conditions: A549, 72 h
[2] = system: A549; assay: Antiproliferative activity against human A549 cells at 10^-8 mol/L after 72 hrs by MTT assay; conditions: A549, 72 h
[3] = system: HL-60; assay: Antiproliferative activity against human HL60 cells at 10^-6 mol/L after 72 hrs by SRB assay; conditions: HL-60, 72 h
[4] = system: A549; assay: Antiproliferative activity against human A549 cells after 72 hrs by MTT assay
How it was run: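 A549 human lung adenocarcinoma epithelial cells were seeded and grown for 24 h, then exposed to compounds for a further 72 h. Proliferation was read by MTT, as assigned in the table footnote. GI50 was calculated by the Logit method from at least three independent experiments.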

[5] = system: HL-60; assay: Antiproliferative activity against human HL60 cells at 10^-7 mol/L after 72 hrs by SRB assay; conditions: HL-60, 72 h
[6] = system: HL-60; assay: Antiproliferative activity against human HL60 cells at 10^-8 mol/L after 72 hrs by SRB assay; conditions: HL-60, 72 h
[7] = system: A549; assay: Antiproliferative activity against human A549 cells at 10^-7 mol/L after 72 hrs by MTT assay; conditions: A549, 72 h
[8] = system: HL-60; assay: Antiproliferative activity against human HL60 cells after 72 hrs by SRB assay
How it was run: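 HL60 human promyelocytic leukemia cells were seeded and grown for 24 h, then given compounds and cultured for another 72 h. Read-out was SRB, per the table footnote. GI50 was obtained by the Logit method from three or more independent experiments.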

GI50 ([4]; Homo sapiens, A549, 72 h) [nM]	GI50 ([8]; Homo sapiens, HL-60, 72 h) [nM]	SMILES	inhibition at 1 µM [1] [%]	inhibition at 0.01 µM [2] [%]	inhibition at 1 µM [3] [%]	inhibition at 0.1 µM [5] [%]	inhibition at 0.01 µM [6] [%]	inhibition at 0.1 µM [7] [%]	GI50 [8] [nM]	GI50 [4] [nM]
360		COc1cc2c3c(c4cc5c(cc4c2cc1OC)OCCO5)CC1CCCN1C3 (racemic)	87.4	14	83.1	37	3.8	58.2		
100	50	COc1ccc2c3c(c4cc(OC)c(OC)cc4c2c1)CN1CCC[C@H]1[C@H]3N								
		c1c2c(cc3c1c1c(c4cc5c(cc43)OCCO5)CN3CCCC3C1)OCCO2 (racemic)	38.6	8.7	11.2	8.2	0	6.3		
670		COc1cc2c3c(c4cc(OC)c(OC)cc4c2cc1OC)[C@H](O)[C@@H]1CCCN1C3	80.9	17.1	85	59.5	34.5	55		
> 10000	> 10000	COc1ccc2c3c(c4cc(OC)c(OC)cc4c2c1)[C@H](NC(=O)C(C)(C)C)[C@@H]1CCCN1C3								
> 10000	> 10000	COc1ccc2c3c(c4cc(OC)c(OC)cc4c2c1)CN1CCC[C@H]1[C@H]3NC(=O)C(C)(C)C								
700	600	COc1ccc2c3c(c4cc(OC)c(OC)cc4c2c1)CN1CCCC[C@H]1C3								
10	< 1	COc1ccc2c3c(c4cc(OC)c(OC)cc4c2c1)C[C@H]1CCCN1C3 [(-)-ANTOFINE]								
< 1	< 1	COc1cc2c3c(c4ccc(O)cc4c2cc1OC)CN1CCC[C@@H]1C3	94.8	86	89.7	87.1	86.5	92.3		
400	300	COc1cc2c3c(c4cc(OC)c(OC)cc4c2cc1OC)[C@H](O)[C@@H]1CCCCN1C3								
970		COc1cc2c3c(c4cc5c(cc4c2cc1OC)OCCO5)CN1CCCC1C3 (racemic)	85.6	2.1	84.4	52.2	16	78.9		
		COc1ccc2c3c(c4cc(OC)c(OC)cc4c2c1)C[C@@H]1CCCCN1C3							< 1	< 1
> 10000	> 10000	COc1cc2c3c(c4cc(OC)c(OC)cc4c2cc1OC)[C@H](NC(C)=O)[C@@H]1CCCN1C3								
		COc1cc2c3c(c4cc5c(cc4c2cc1OC)OCO5)CN1CCCC1C3 (racemic)	80.9	16.9	88.4	56.4	14.8	51.6		
90	60	COc1ccc2c3c(c4cc(OC)c(OC)cc4c2c1)CN1CCC[C@H]1C3								
700	300	COc1ccc2c3c(c4cc(OC)c(OC)cc4c2c1)CN1CCC[C@@H]1C3								
3700	300	COc1ccc2c3c(c4cc(OC)c(OC)cc4c2c1)CN1CCC[C@@H]1[C@@H]3O								
		COc1cc2c3c(c4cc(OC)c(OC)cc4c2cc1OC)[C@@H](O)[C@@H]1CCCN1C3	50	5.2	49.8	8.2	3.9	8.2		
20	< 1	COc1ccc2c3c(c4cc(OC)c(OC)cc4c2c1)[C@@H](O)[C@H]1CCCCN1C3								

SMILES	GI50 ([4]; Homo sapiens, A549, 72 h) [nM]	GI50 ([8]; Homo sapiens, HL-60, 72 h) [nM]	inhibition at 1 µM [1] [%]	inhibition at 0.01 µM [2] [%]	inhibition at 1 µM [3] [%]	inhibition at 0.1 µM [5] [%]	inhibition at 0.01 µM [6] [%]	inhibition at 0.1 µM [7] [%]	GI50 [8] [nM]	GI50 [4] [nM]
COc1ccc2c3c(c4cc(OC)c(OC)cc4c2c1)C[C@H]1CCCCN1C3 [CRYPTOPLEURINE]	< 1	< 1								
COc1ccc2c3c(c4cc(OC)c(OC)cc4c2c1)[C@H](O)[C@@H]1CCCN1C3	> 10000	> 10000								
COc1cc2c3c(c4cc(OC)c(OC)cc4c2cc1OC)CN1CCC[C@@H]1C3 [TYLOPHORINE]	500	100								
